Experimental data of several laboratories.
Compare with care: the assays were run in different laboratories. pIC50: −log10 of the molar value. Converted amounts (≈) assume the structure as drawn.

`COc1ccc2c(ccc3oc([N+](=O)[O-])c(C)c32)c1` gave an MIC90 of over 32 µg/mL (Mycolicibacterium smegmatis; microbial growth, resazurin; MC^2155).
The MBC of `Cc1c2ccncc2c(C)c2c1[nH]c1ccccc12` is reported as 87.1 µM (≈ 21.5 µg/mL) (Mycolicibacterium smegmatis; microbial killing, resazurin).
`CCCCCOc1ccc(-c2cc(-c3ccc(C(=O)N[C@H]4C[C@@H](O)[C@@H](O)NC(=O)[C@@H]5[C@@H](O)[C@@H](C)CN5C(=O)[C@H]([C@H](O)CC(N)=O)NC(=O)[C@H]([C@H](O)[C@@H](O)c5ccc(O)c(OS(=O)(=O)O)c5)NC(=O)[C@@H]5C[C@@H](O)CN5C(=O)[C@H]([C@@H](C)O)NC4=O)cc3)no2)cc1` has an inhibition of 28% (Candida tropicalis; biofilm formation; 16 µg/mL).
`Cn1cnc2nc(NCc3ccc(Cl)c(Cl)c3)[nH]c(=O)c21` gave an MIC of 32 µg/mL (≈ 98.7 µM) (Lacticaseibacillus casei; microbial growth, agar dilution; 48 h).
`O=C1C2CC3CC(C2)CC1C3` gave a pIC50 of under 3.30 (Mycolicibacterium smegmatis; microbial growth; 48 h).
For `O=[N+]([O-])c1cc2cc3ccc4oc([N+](=O)[O-])cc4c3cc2o1`, the MIC90 was 4 µg/mL (≈ 13.4 µM) (Mycolicibacterium smegmatis; microbial growth, resazurin; MC^2155).
With `CC(C)[C@H](N)C(=O)OCCCCCn1cnc2nc(NCc3ccc(Cl)c(Cl)c3)[nH]c(=O)c21` the MIC was over 32 µg/mL (Lacticaseibacillus casei; microbial growth, agar dilution; 48 h).
With `CC(C)=CCC/C(C)=C/CNCCNC1C2CC3CC(C2)CC1C3` (centres unmarked) the pIC50 was 5.62 (Mycolicibacterium smegmatis; microbial growth; 48 h).
